Measured values reported in ChEMBL document CHEMBL1137387, “Structural determinants of opioid activity in derivatives of 14-aminomorphinones: effects of changes to the chain linking of the C14-amino group to the aryl ring” (J Med Chem, 2006).
Activity calls are given as the source filed them. The calls are words filed in the database; no cut-off is given here.

Assays:
[1] = biological target: T1, Mu-type opioid receptor (Homo sapiens, UniProt P35372); test: Activity at human recombinant mu opioid receptor expressed in CHO cells assessed as stimulation of [35S]GTP-gamma-S binding relative to DAMGO; assay type: functional, cell-based
Procedure, shortened: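 Membranes of CHO cells transfected with recombinant human MOR were assayed for stimulation of [35S]GTPγS binding. Efficacy is expressed against the standard DAMGO. Values are means of five or six experiments.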

[2] = biological target: T2, Delta-type opioid receptor (Homo sapiens, UniProt P41143); test: Activity at human recombinant delta opioid receptor expressed in CHO cells assessed as stimulation of [35S]GTP-gamma-S binding; assay type: functional, cell-based
[3] = biological target: T1, Mu-type opioid receptor; test: Inhibition of DAMGO-stimulated [35S]GTP-gamma-S binding to mu opioid receptor expressed in C6 cells at 100 nM; assay type: functional, cell-based
Procedure, shortened: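 C6 membranes expressing MOR were preincubated with ligand (100 nM) or vehicle in Tris-HCl buffer for 1 h at 25 °C. They were then centrifuged, resuspended, held at 37 °C to dissociate weakly bound ligand, recentrifuged and washed twice more. Washed membranes (15 µg) were incubated 1 h at 25 °C with increasing DAMGO and buffered [35S]GTPγS, giving DAMGO concentration–effect curves.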

[4] = biological target: T2, Delta-type opioid receptor; test: Displacement of [3H]Cl-DPDPE from human recombinant delta opioid receptor expressed in CHO cells; assay type: cell-based
[5] = biological target: T1, Mu-type opioid receptor; test: Displacement of [3H]DAMGO from human recombinant mu opioid receptor expressed in CHO cells; assay type: cell-based
Procedure, shortened: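 Competition binding used membranes of CHO cells transfected with recombinant human MOR, with [3H]DAMGO as the selective radioligand. Affinity is reported as Ki (nM).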

[6] = biological target: T3, Kappa-type opioid receptor (Homo sapiens, UniProt P41145); test: Displacement of [3H]U-69593 from human recombinant kappa opioid receptor expressed in CHO cells; assay type: cell-based
[7] = biological target: Opioid receptor (mu and kappa) (Cavia porcellus) (UniProt P41144+P97266); test: Selectivity for guinea pig mu opioid receptor over kappa opioid receptor; assay type: protein assay
[8] = species on record: Cavia porcellus; test: Selectivity for guinea pig mu opioid receptor over delta opioid receptor
[9] = biological target: Mu-type opioid receptor (Cavia porcellus, UniProt P97266); test: Displacement of [3H]DAMGO from mu opioid receptor in guinea pig brain homogenate; assay type: tissue-based
[10] = biological target: Kappa-type opioid receptor (Cavia porcellus, UniProt P41144); test: Displacement of [3H]U-69593 from kappa opioid receptor in guinea pig brain homogenate; assay type: tissue-based
[11] = biological target: T1, Mu-type opioid receptor; test: Displacement of [3H]diprenorphine from human mu opioid receptor expressed in C6 cells; assay type: cell-based
[12] = biological target: T2, Delta-type opioid receptor; test: Displacement of [3H]diprenorphine from human recombinant delta opioid receptor expressed in C6 cells; assay type: cell-based
[13] = biological target: T3, Kappa-type opioid receptor; test: Displacement of [3H]diprenorphine from human recombinant kappa opioid receptor expressed in C6 cells; assay type: cell-based
[14] = tested on: Mus musculus; test: Agonist activity in mouse tail withdrawal assay at 1 mg/kg relative to morphine; assay type: functional
Procedure, shortened: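 Antinociception in mice was measured as tail withdrawal from 50 °C water, with a test dose of 1 mg/kg compared against morphine. In a separate arm, the morphine antinociceptive dose–effect curve was determined after 24 h pretreatment to probe delayed MOR antagonism.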

Chain of Mu-type opioid receptor (Cavia porcellus, UniProt P97266) (P97266 whole entry): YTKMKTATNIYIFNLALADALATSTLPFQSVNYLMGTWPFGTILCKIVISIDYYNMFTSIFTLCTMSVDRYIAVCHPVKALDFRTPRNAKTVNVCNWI
T3 sequence (P41145 whole entry): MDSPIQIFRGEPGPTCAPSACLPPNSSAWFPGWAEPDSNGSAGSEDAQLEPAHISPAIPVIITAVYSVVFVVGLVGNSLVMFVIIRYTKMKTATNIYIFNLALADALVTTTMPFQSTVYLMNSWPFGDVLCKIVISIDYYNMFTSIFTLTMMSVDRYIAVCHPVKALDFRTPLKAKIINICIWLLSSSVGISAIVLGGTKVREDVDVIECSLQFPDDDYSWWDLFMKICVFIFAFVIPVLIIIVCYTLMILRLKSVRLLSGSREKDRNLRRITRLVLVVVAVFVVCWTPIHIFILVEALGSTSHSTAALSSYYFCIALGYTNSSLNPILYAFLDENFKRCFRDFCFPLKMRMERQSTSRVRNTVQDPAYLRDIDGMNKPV
Chain of Opioid receptor (mu and kappa) (Cavia porcellus) (P41144 whole entry, looked up): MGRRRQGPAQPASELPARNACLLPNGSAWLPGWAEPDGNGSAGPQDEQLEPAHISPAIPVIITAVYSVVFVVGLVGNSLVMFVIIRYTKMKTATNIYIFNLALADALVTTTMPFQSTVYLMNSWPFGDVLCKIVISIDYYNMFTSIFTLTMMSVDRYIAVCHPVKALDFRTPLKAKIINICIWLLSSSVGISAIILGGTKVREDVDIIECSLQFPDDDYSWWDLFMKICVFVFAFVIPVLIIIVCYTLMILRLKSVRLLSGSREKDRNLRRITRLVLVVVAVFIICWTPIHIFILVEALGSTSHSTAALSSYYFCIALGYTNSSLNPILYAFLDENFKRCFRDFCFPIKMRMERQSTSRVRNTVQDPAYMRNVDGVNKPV
Chain of Opioid receptor (mu and kappa) (Cavia porcellus) (P97266 whole entry, looked up): as the sequence (P97266 whole entry) above
Chain of Kappa-type opioid receptor (Cavia porcellus, UniProt P41144) (P41144 whole entry): as the sequence (P41144 whole entry, looked up) above
T1 sequence (P35372 whole entry): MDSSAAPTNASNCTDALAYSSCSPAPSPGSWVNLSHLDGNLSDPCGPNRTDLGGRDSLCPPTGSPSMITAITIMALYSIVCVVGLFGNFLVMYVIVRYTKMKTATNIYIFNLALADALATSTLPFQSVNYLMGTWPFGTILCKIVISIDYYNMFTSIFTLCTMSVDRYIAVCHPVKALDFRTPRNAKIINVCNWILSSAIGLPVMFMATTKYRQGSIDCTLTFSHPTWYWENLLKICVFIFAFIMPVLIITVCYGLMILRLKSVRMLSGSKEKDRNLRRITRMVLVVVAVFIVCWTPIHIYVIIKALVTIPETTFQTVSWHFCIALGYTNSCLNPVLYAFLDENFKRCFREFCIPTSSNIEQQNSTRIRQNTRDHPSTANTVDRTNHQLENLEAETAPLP
T2 sequence (P41143 whole entry): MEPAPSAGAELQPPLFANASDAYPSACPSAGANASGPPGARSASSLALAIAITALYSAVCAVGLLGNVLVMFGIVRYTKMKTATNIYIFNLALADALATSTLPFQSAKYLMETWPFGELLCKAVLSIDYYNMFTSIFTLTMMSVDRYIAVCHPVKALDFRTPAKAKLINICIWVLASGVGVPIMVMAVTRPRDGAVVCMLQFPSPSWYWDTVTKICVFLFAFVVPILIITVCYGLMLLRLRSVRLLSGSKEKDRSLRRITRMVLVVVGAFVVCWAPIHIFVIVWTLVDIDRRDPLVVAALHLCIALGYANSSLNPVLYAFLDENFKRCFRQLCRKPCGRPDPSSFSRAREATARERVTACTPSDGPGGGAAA

| SMILES | Activity ([1]; filed as antagonist) | IC50 [2] | Ki [4] | Ki [5] | Ki [6] | further results |
| --- | --- | --- | --- | --- | --- | --- |
| COc1ccc2c3c1O[C@H]1C(=O)CC[C@@]4(NC(=O)/C=C/c5ccc(Cl)cc5)[C@@H](C2)N(CC2CC2)CC[C@]314 | Antagonist | 7.16 nM | – | – | – | – |
| O=C(/C=C/c1ccc(Cl)cc1)N[C@@]12CCC(=O)[C@@H]3Oc4c(O)ccc5c4[C@@]31CCN(CC1CC1)[C@@H]2C5 [CLOCINNAMOX] | Antagonist | 0.19 nM | – | – | – | Activity [3]: Active |
| COc1ccc2c3c1O[C@H]1C(=O)CC[C@@]4(NC(=O)C/C=C/c5ccc(Cl)cc5)[C@@H](C2)N(CC2CC2)CC[C@]314 | Antagonist | 118 nM | 104 nM | 8.19 nM | 21.5 nM | – |
| COc1ccc2c3c1O[C@H]1C(=O)CC[C@@]4(NCCCc5ccc(Cl)cc5)[C@@H](C2)N(CC2CC2)CC[C@]314 | Antagonist | 1.66 nM | – | – | – | Ratio Ki [7]: 133; Ratio Ki [8]: 53; Ki [9]: 0.59 nM; Ki [10]: 78.6 nM |
| COc1ccc2c3c1O[C@H]1C(=O)CC[C@@]4(NC(=O)CCCc5ccc(Cl)cc5)[C@@H](C2)N(CC2CC2)CC[C@]314 | Antagonist | 79.9 nM | 89.4 nM | 3.88 nM | 7.51 nM | – |
| O=C(C/C=C/c1ccc(Cl)cc1)N[C@@]12CCC(=O)[C@@H]3Oc4c(O)ccc5c4[C@@]31CCN(CC1CC1)[C@@H]2C5 | Antagonist | 1.7 nM | 3.25 nM | 1.87 nM | 4.94 nM | – |
| COc1ccc2c3c1O[C@H]1C(=O)CC[C@@]4(NCCCCc5ccc(Cl)cc5)[C@@H](C2)N(CC2CC2)CC[C@]314 | Antagonist | 61.1 nM | 55.9 nM | 2.23 nM | 41.5 nM | – |
| O=C1CC[C@@]2(NCC/C=C/c3ccc(Cl)cc3)[C@H]3Cc4ccc(O)c5c4[C@@]2(CCN3CC2CC2)[C@H]1O5 | Antagonist | 1.17 nM | 2.1 nM | 1 nM | 3.69 nM | – |
| O=C1CC[C@@]2(NCCc3ccc(Cl)cc3)[C@H]3Cc4ccc(O)c5c4[C@@]2(CCN3CC2CC2)[C@H]1O5 | – | 1.59 nM | 1.91 nM | 0.86 nM | 1.53 nM | Efficacy [1]: 34%; Activity ([1]; filed as partial agonist): Partial agonist |
| COc1ccc2c3c1O[C@H]1C(=O)CC[C@@]4(NC/C=C/c5ccc(Cl)cc5)[C@@H](C2)N(CC2CC2)CC[C@]314 | – | – | – | – | – | Ratio Ki [7]: 76.6; Ratio Ki [8]: 63.6; Ki [9]: 0.7 nM; Ki [10]: 53.6 nM |
| O=C1CC[C@@]2(NC/C=C/c3ccc(Cl)cc3)[C@H]3Cc4ccc(O)c5c4[C@@]2(CCN3CC2CC2)[C@H]1O5 | – | – | – | – | – | Ki [11]: 0.32 nM; Ki [12]: 0.63 nM; Ki [13]: 0.91 nM |
| O=C(CCc1ccc(Cl)cc1)N[C@@]12CCC(=O)[C@@H]3Oc4c(O)ccc5c4[C@@]31CCN(CC1CC1)[C@@H]2C5 | Antagonist | 0.03 nM | – | – | – | Ratio Ki [7]: 16.2; Ratio Ki [8]: 15; Ki [9]: 0.04 nM; Ki [10]: 0.65 nM |
| COc1ccc2c3c1O[C@H]1C(=O)CC[C@@]4(NCCc5ccc(Cl)cc5)[C@@H](C2)N(CC2CC2)CC[C@]314 | – | 63 nM | 33.8 nM | 1.33 nM | 13.1 nM | Efficacy [1]: 39%; Activity ([1]; filed as partial agonist): Partial agonist |
| COc1ccc2c3c1O[C@H]1C(=O)CC[C@@]4(NC(=O)/C=C/Cc5ccc(Cl)cc5)[C@@H](C2)N(CC2CC2)CC[C@]314 | Antagonist | – | 242 nM | 8.07 nM | 25.2 nM | – |
| O=C(CCCc1ccc(Cl)cc1)N[C@@]12CCC(=O)[C@@H]3Oc4c(O)ccc5c4[C@@]31CCN(CC1CC1)[C@@H]2C5 | Antagonist | 1.37 nM | 3.85 nM | 1.34 nM | 2.95 nM | – |
| O=C1CC[C@@]2(NC/C=C/Cc3ccc(Cl)cc3)[C@H]3Cc4ccc(O)c5c4[C@@]2(CCN3CC2CC2)[C@H]1O5 | Antagonist | 3.35 nM | 6.65 nM | 1.89 nM | 3.72 nM | – |
| COc1ccc2c3c1O[C@H]1C(=O)CC[C@@]4(NC(=O)Cc5ccc(Cl)cc5)[C@@H](C2)N(CC2CC2)CC[C@]314 | – | 88.7 nM | 51.9 nM | 2.64 nM | 2.59 nM | Efficacy [1]: 39%; Activity ([1]; filed as partial agonist): Partial agonist |
| O=C1CC[C@@]2(NCCCc3ccc(Cl)cc3)[C@H]3Cc4ccc(O)c5c4[C@@]2(CCN3CC2CC2)[C@H]1O5 | Antagonist | 0.02 nM | – | – | – | Ratio Ki [7]: 14.6; Ratio Ki [8]: 8.5; Ki [9]: 0.13 nM; Ki [10]: 1.9 nM |
| COc1ccc2c3c1O[C@H]1C(=O)CC[C@@]4(O)[C@@H](C2)N(CC2CC2)CC[C@]314 | Antagonist | 1000 nM | 272 nM | 85.6 nM | 128 nM | – |
| COc1ccc2c3c1O[C@H]1C(=O)CC[C@@]4(NC(=O)CCc5ccc(Cl)cc5)[C@@H](C2)N(CC2CC2)CC[C@]314 | Antagonist | 0.76 nM | – | – | – | Ratio Ki [7]: 27.1; Ratio Ki [8]: 21.2; Ki [9]: 0.24 nM; Ki [10]: 6.5 nM |
| COc1ccc2c3c1O[C@H]1C(=O)CC[C@@]4(NC/C=C/Cc5ccc(Cl)cc5)[C@@H](C2)N(CC2CC2)CC[C@]314 | Antagonist | 96.8 nM | 94.9 nM | 6.76 nM | 25.9 nM | – |
| O=C1CC[C@@]2(NCCCCc3ccc(Cl)cc3)[C@H]3Cc4ccc(O)c5c4[C@@]2(CCN3CC2CC2)[C@H]1O5 | Antagonist | 0.67 nM | 2.18 nM | 0.96 nM | 5.27 nM | – |
| O=C(Cc1ccc(Cl)cc1)N[C@@]12CCC(=O)[C@@H]3Oc4c(O)ccc5c4[C@@]31CCN(CC1CC1)[C@@H]2C5 | – | 2.41 nM | 1.51 nM | 0.73 nM | 1 nM | Efficacy [1]: 29%; Activity ([1]; filed as partial agonist): Partial agonist; Activity [14]: 10 |
| COc1ccc2c3c1O[C@H]1C(=O)CC[C@@]4(NCC/C=C/c5ccc(Cl)cc5)[C@@H](C2)N(CC2CC2)CC[C@]314 | Antagonist | 148 nM | 24.8 nM | 1.15 nM | 33.5 nM | – |
